KCNQ1 act = potentiators or activators of human KCNQ1 potassium channel; 310,000 compounds, 0.35% hits; CHO-K1 KCNQ1, thallium flux FluxOR fluorescence; hits give high values; B-score at 10 µM; P51787;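 active means fluorescence ratio B-score, a plate-corrected score, at least three library SD, with initial intensity B-score within 5 SD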
Target sequence (P51787 whole entry, looked up): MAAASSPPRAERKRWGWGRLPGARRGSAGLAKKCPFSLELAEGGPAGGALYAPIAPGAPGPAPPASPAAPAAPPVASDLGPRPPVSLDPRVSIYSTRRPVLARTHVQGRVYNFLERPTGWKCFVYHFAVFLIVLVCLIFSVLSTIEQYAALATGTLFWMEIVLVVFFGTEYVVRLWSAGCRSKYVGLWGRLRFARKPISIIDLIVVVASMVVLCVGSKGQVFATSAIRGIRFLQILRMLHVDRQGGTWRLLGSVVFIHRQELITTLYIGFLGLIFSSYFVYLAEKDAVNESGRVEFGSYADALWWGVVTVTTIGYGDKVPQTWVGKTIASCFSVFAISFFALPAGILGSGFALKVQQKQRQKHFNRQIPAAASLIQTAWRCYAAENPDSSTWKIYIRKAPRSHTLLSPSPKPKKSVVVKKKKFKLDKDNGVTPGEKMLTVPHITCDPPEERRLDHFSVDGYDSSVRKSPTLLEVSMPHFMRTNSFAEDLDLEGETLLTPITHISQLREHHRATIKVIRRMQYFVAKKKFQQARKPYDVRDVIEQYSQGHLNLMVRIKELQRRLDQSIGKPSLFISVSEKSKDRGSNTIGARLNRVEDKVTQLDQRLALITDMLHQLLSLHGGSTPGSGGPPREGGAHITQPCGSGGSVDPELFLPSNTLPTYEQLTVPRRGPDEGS
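assay system = KCNQ1-transfected CHO-K1 cells | medium = assay buffer with matched DMSO | probe or stimulus = depolarizing K+/Tl+ stimulus, K2SO4 and Tl2SO4 each 12.5 mM in 5x stock | dosing = single dose | incubation = dye 90 min, compound 20 min, room temperature | detection = kinetic FluxOR fluorescence, 10 s baseline plus 110 s post-stimulus | evaluation = ratio B score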
KCNK9 block = human KCNK9 channel inhibition; Q9NPC2; HEK293 KCNK9, FluxOR thallium flux fluorescence; hits give low values; B-score at 10 µM; 310,000 compounds, 1.2% hits; AID 488922;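 active means ratio B-score over 3 SD below the library mean, with starting fluorescence within 5 SD of its mean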;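 further: negative B-score means less thallium flux so channel inhibition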
hERG rescue = hERG (human) protection from proarrhythmic block; Q12809; CHO-hERG, FluxOR thallium flux, dofetilide IC70 present; activation (rescue from dofetilide block), less the hit threshold, % at 10 µM; 310,000 compounds, 0.51% hits; AID 1511;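 active means activation above the mean of controls blocked by dofetilide plus 5 SD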;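 further: thallium influx through hERG after potassium depolarization seen as dye fluorescence rise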
KCNQ1 block = inhibitors of human KCNQ1 potassium channel | P51787 | CHO-K1 KCNQ1, FluxOR thallium flux fluorescence; hits give high values | B-score at 10 µM | 310,000 compounds, 1.3% hits | AID 2642;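 active means compounds whose thallium flux B-score, printed positive for inhibition, exceeds three library SD while starting fluorescence stays within three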;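 further: channel opened by potassium depolarization with thallium stimulus after 20 min compound exposure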
Kir21 inh = blocks the mouse Kir2.1 inward-rectifier potassium channel; P35561; HEK293-Kir2.1, FluxOR thallium flux fluorescence; hits give low values; B-score at 10 µM; 310,000 compounds, 0.85% hits;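 active means fluorescence ratio B-score at or below minus 3 SD of library scores, with starting-brightness B-score within 2 SD, cut at about -4.2 in these data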;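 further: channel flux triggered by added potassium and thallium sulfate stimulus; B-score of peak minus minimum fluorescence over baseline after thallium stimulus; more negative B-score means stronger Kir2.1 block with less thallium influx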
KCNK3 inh = human KCNK3 channel inhibition, primary screen; O14649; CHO-KCNK3 thallium flux, FluxOR fluorescence; hits give low values; B-score at 10 µM; 340,000 compounds, 0.84% hits;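 active means B-score under library mean minus 4 SD, starting fluorescence ratio at most library mean plus 5 SD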;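 further: more negative B-score means stronger inhibition of thallium flux through KCNK3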
KCNK3 confirm = human KCNK3 channel inhibition, confirmation assay; AID 651638; 2,400 compounds, 99% hits; CHO-KCNK3 thallium flux, FluxOR fluorescence; 0% buffer, 100% carvedilol maximal block; shares compounds with KCNK3 inh; ratio percent of control, % at 10 µM;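 active means ratio percent of control, averaged over triplicates, above buffer control mean plus 5 SD, cut at about 64% in these data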;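 further: ratio is the fluorescence rise from min to max over baseline after thallium stimulus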
KCNK3 noninduced = counter-screen for KCNK3 inhibitors: effect in non-induced cells; shares compounds with KCNK3 inh; non-induced KCNK3 parental cells, FluxOR thallium flux; hits give low values; thallium flux ratio (lower = more inhibition) at 10 µM; 2,400 compounds, 40% hits;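 active means thallium flux ratio, averaged over three wells, more than 5 SD below the buffer control mean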;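 further: host cells are CHO cells without KCNK3 induction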
Large screens that a line does not name were inactive (follow-up assays come after a bar, where shown). Hits are enriched below; roughly 3.7% of the tested compounds scored in any of these assays.

CCOc1ccccc1OCCCOc1ccc([N+](=O)[O-])cc1Cl	KCNK3 inh -9.79 | KCNK3 confirm 109.7 | KCNK3 noninduced inactive
Cc1cccc2c(=O)c(Br)c(C)n(Cc3ccccc3)c12	KCNK9 block -7.8, KCNK3 inh -8.91 | KCNK3 confirm 105.3 | KCNK3 noninduced inactive
COc1cc(C(=O)N/N=C/c2ccc3c(c2)c2ccccc2n3C)ccc1O	KCNK3 inh -11 | KCNK3 confirm 100 | KCNK3 noninduced inactive
COc1ccc(OC)c(-c2csc(NC(=O)Cc3cccs3)n2)c1	KCNK3 inh -8.83 | KCNK3 confirm 84.7 | KCNK3 noninduced inactive
Cc1ccc(-c2cc(-c3ccccc3)nc(Cl)n2)cc1	KCNK3 inh -10.8 | KCNK3 confirm 130.3 | KCNK3 noninduced 0.115
O=S(=O)(c1ccc(N2CCN(Cc3ccccc3)CC2)nc1)N1CCCC1	none (no result: KCNQ1 act, KCNK9 block, hERG rescue, KCNQ1 block, Kir21 inh)
CCOc1ccc2nc(COC(=O)c3ccncc3)c(C(=O)c3ccccc3)[n+]([O-])c2c1	none
CCOc1cc(CNc2ccccc2)cc(Br)c1OCc1ccc(F)cc1	KCNK3 inh -8.76 | KCNK3 confirm 84.3 | KCNK3 noninduced 0.159
COc1ccc(/C=C/C(=O)N2CCCc3ccccc32)c(OC)c1	none
CCN(CC)c1ccc(S(=O)(=O)N(CC)CC)cc1NC(=O)C1CCCC1	KCNK3 inh -9.41 | KCNK3 confirm 96.7 | KCNK3 noninduced inactive
O=C(Nc1cccnc1)Nc1cc(Cl)cc(Cl)c1	none
COc1cc2c(cc1OC)CN(C(=O)c1cccc(S(=O)(=O)N3CCc4ccccc43)c1)CC2	none (no result: KCNQ1 act, KCNK9 block, hERG rescue, KCNQ1 block, Kir21 inh)
Cc1cc(NC(=O)C2C3C(=O)N(CC4CCCO4)C(C(=O)NCc4ccccc4)C34C=CC2(C)O4)no1 (stereo unspecified)	none
O=C(NC1CC1)c1cccc(NC(=O)c2cn3ccccc3n2)c1	KCNK3 inh -12.4 (no result: KCNQ1 act, KCNK9 block, hERG rescue, KCNQ1 block, Kir21 inh) | KCNK3 confirm 60.3 | KCNK3 noninduced inactive
CCOc1ccc(NC(=S)N(CCc2c(C)[nH]c3ccccc23)Cc2cccnc2)cc1	none
CCCOc1nc(C)cc(COC)c1C(N)=O	none
CC(/C=N/NC(=O)c1ccccc1F)c1ccccc1 (stereo unspecified)	none
COc1ccccc1C(=O)Nc1cccc(NC(=O)c2ccccc2OC)n1	KCNK3 inh -10.8 | KCNK3 confirm 112.7 | KCNK3 noninduced inactive
COc1ccc(C2CC(c3cccs3)=NN2c2ccc(C=O)cc2)cc1 (stereo unspecified)	none (no result: KCNK3 inh)
COCC(C)n1c(SCc2cc(C(=O)OC)c(C)o2)nc2ccccc2c1=O (stereo unspecified)	KCNK3 inh -8.9 | KCNK3 confirm 90 | KCNK3 noninduced inactive
O=C(COC(=O)C1CC(=O)N(Cc2ccco2)C1)Nc1ccccc1[N+](=O)[O-] (stereo unspecified)	none (no result: KCNQ1 act, KCNK9 block, hERG rescue, KCNQ1 block, Kir21 inh)
Cc1sc(NC(=O)C2CCCO2)c(C(N)=O)c1C (stereo unspecified)	none
O=C(c1cc2nc(-c3ccc(F)cc3)cc(C(F)(F)F)n2n1)N1CCCCC1c1cccnc1 (stereo unspecified)	KCNK3 inh -11 | KCNK3 confirm 121 | KCNK3 noninduced 0.14
Cc1nc(SCC(=O)NC2CCS(=O)(=O)C2)c2c3c(sc2n1)CCCC3 (stereo unspecified)	none (no result: KCNQ1 act, KCNK9 block, hERG rescue, KCNQ1 block, Kir21 inh)
CCOC(=O)c1cnc2ccc(C)cc2c1NCCN1CCOCC1	KCNK3 inh -8.8 | KCNK3 confirm 100 | KCNK3 noninduced inactive
O=C(CCNC(=O)c1ccc(Br)cc1)NNC(=O)c1ccccc1O	none
O=C(c1cc(COc2ccc(F)cc2Cl)on1)N1CCc2sccc2C1	none
CC(C)CN(CC(C)C)c1nc(N)c(C#N)c(CC#N)c1C#N	KCNK9 block -7.5, KCNK3 inh -11 | KCNK3 confirm 92 | KCNK3 noninduced inactive
CC1=C(C(=O)Nc2cccc(C(=O)NCc3ccccc3C)c2)SCCO1	KCNK9 block -6.63, KCNK3 inh -8.83 | KCNK3 confirm 99.7 | KCNK3 noninduced inactive
CC(=O)NC(CC(=O)Nc1nc(-c2ccc(N(C)S(C)(=O)=O)cc2)cs1)c1ccccc1 (stereo unspecified)	KCNK3 inh -10 | KCNK3 confirm 59 | KCNK3 noninduced inactive
CCCN1CCN(C(=O)Nc2cccc(C(F)(F)F)c2)CC1	KCNK3 inh -10.3 | KCNK3 confirm 106.3 | KCNK3 noninduced inactive
CCN(CC)S(=O)(=O)c1cc(NC(=O)C(=O)c2c(-c3ccccc3)cc3ccccn23)ccc1C	KCNK3 inh -10.2 | KCNK3 confirm 105.3 | KCNK3 noninduced inactive
CCOC(=O)N1C/C(=C\c2ccccc2)C(=O)/C(=C/c2ccccc2)C1	KCNQ1 block 10, KCNK3 inh -10 | KCNK3 confirm 113 | KCNK3 noninduced inactive
CC1(C)Cc2cccc(C(=O)NCc3ccco3)c2O1	KCNK3 inh -11.3 | KCNK3 confirm 105.3 | KCNK3 noninduced inactive
CCSc1nc2c(c(-c3ccc(C)o3)c1C#N)CCCC2	KCNK9 block -6.7, KCNK3 inh -8.8 | KCNK3 confirm 96 | KCNK3 noninduced inactive
CC(=O)c1cn(CCOc2ccc(F)cc2)c2ccccc12	KCNK3 inh -8.96 | KCNK3 confirm 104.0 | KCNK3 noninduced inactive
CCN(Cc1ccccc1)S(=O)(=O)c1ccc(OC)c2ncccc12	none
CCc1ccc(-c2cc(C)no2)cc1S(=O)(=O)N1CCN(c2ccc(C(C)=O)cc2)CC1	none
Cc1ccc2nc(-c3ccc(NC(=S)NC4CC(C)(C)NC(C)(C)C4)cc3)sc2c1	KCNQ1 block 8, Kir21 inh -5.1, KCNK3 inh -15 | KCNK3 confirm 125 | KCNK3 noninduced 0.15
CCOC(=O)c1cc2c(=O)n3ccccc3nc2n(CC(C)C)c1=NC(=O)c1ccco1	none
CCCCC(=O)Nc1cccc(-c2nnc(-c3ccccc3)o2)c1	KCNK9 block -6.7 | KCNK3 confirm 123 | KCNK3 noninduced inactive
COc1ccc(/C(C)=N/Nc2ccc(C(=O)O)cc2)c(OC)c1	none
COc1ccc(-c2csc(N(CC3CCCO3)C(=O)c3ccccc3)n2)cc1 (stereo unspecified)	KCNK3 inh -8.91 | KCNK3 confirm 89.0 | KCNK3 noninduced inactive
O=[N+]([O-])c1ccccc1/C=N\N1CCN(Cc2ccccc2Cl)CC1	KCNK3 inh -8.95 | KCNK3 confirm 99.3 | KCNK3 noninduced inactive
COc1ccc(NC(=S)N/N=C/c2cccn2Cc2ccc(F)cc2Cl)cc1	none
NCCCC[C@@H](C(=O)N1CCNCC1)n1cc(CCC(=O)O)nn1	none
CN(C)c1ccc(/C=C/c2cc[n+]([O-])cc2)cc1	none (no result: KCNK3 inh)
CCCCC(=O)Nc1ccc(C(=O)c2ccccc2)cc1	KCNK9 block -6.8 | KCNK3 confirm 96 | KCNK3 noninduced inactive

Compound activity from PubChem BioAssay.
